Assays:
CH1 = assay: In vitro cytotoxicity against ovarian carcinoma cell line CH1.; type: functional, cell-based, Homo sapiens
How it was run: (§1)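 Cells seeded and left to attach overnight, then exposed in quadruplicate wells to compound (20 mM DMSO stock diluted in growth medium) at final 100 µM to 2.5 nM for 96 h at 37 °C. Cells fixed with 10% trichloroacetic acid, stained with 0.4% sulforhodamine B, absorbance read at 540 nm. IC50 from concentration versus percent absorbance of untreated wells.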

Nucleic Acid [1] = assay: Effect on thermal denaturation temperature of CT-DNA after incubation for 4 hours with the compound; type: functional; settings: Bos taurus
How it was run: (§2)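 Calf thymus duplex DNA (100 µM in phosphate) with PBD at 20 µM (1:5 PBD/DNA ratio), added from concentrated MeOH solution. Buffer was 10 mM sodium phosphate, 1 mM Na2EDTA, pH 7.00. Incubated at 37 °C for the stated time, then A260 read while heating 40-98 °C at 1 °C/min. Tm taken from d(A260)/dT maxima, MeOH-corrected. ΔTm = Tm(DNA+PBD) − Tm(DNA alone). Mean of three determinations.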

Nucleic Acid [2] = assay: Effect on thermal denaturation temperature of CT-DNA after incubation for 36 hours with the compound; type: functional; settings: Bos taurus; how it was run: as §2
A2780 [3] = assay: In vitro cytotoxicity against. ovarian carcinoma cell line A2780.; type: functional, cell-based, Homo sapiens; how it was run: as §1
Nucleic Acid [4] = assay: Effect on thermal denaturation temperature of CT-DNA after incubation for 0 hours with the compound; type: functional; settings: Bos taurus; how it was run: as §2
[5] = In vitro cytotoxicity against. ovarian carcinoma cell line CH1cisR (cisplatin resistant counter part of CH1).; type: functional, cell-based, Homo sapiens; how it was run: as §1
SK-OV-3 = assay: In vitro cytotoxicity against. ovarian carcinoma cell line SKOV-3.; type: functional, cell-based, Homo sapiens; how it was run: as §1
A2780 [6] = assay: In vitro cytotoxicity against. ovarian carcinoma cell line A2780cisR (cisplatin resistant counter part of A2780).; type: functional, cell-based, Homo sapiens; how it was run: as §1
Nucleic Acid [7] = assay: Effect on thermal denaturation temperature of CT-DNA after incubation for 18 hours with the compound; type: functional; settings: Bos taurus; how it was run: as §2

COc1cc2c(cc1OCC1CO1)N=C[C@@H]1CCCN1C2=O (some centres undefined)
IC50 (CH1; Homo sapiens, CH1): 0.059 µM | ΔTm (Nucleic Acid [1]): 0.8 °C | ΔTm (Nucleic Acid [2]): 1.5 °C | IC50 (A2780 [3]; Homo sapiens, A2780): 0.045 µM | ΔTm (Nucleic Acid [4]): 0.5 °C | IC50 ([5]; Homo sapiens, CH1cisR): 0.047 µM | IC50 (SK-OV-3; Homo sapiens, SK-OV-3): 1.3 µM | IC50 (A2780 [6]; Homo sapiens, A2780): 0.2 µM | ΔTm (Nucleic Acid [7]): 1.3 °C

C=CCOc1cc2c(cc1OC)C(=O)N1CCC[C@H]1C=N2
IC50 (CH1; Homo sapiens, CH1): 0.16 µM | ΔTm (Nucleic Acid [1]): 0.7 °C | IC50 (A2780 [3]; Homo sapiens, A2780): 1.05 µM | ΔTm (Nucleic Acid [4]): 0.4 °C | IC50 ([5]; Homo sapiens, CH1cisR): 0.135 µM | IC50 (SK-OV-3; Homo sapiens, SK-OV-3): 3.3 µM | IC50 (A2780 [6]; Homo sapiens, A2780): 1.65 µM | ΔTm (Nucleic Acid [7]): 0.8 °C

COc1cc2c(cc1OCCCOc1cc3c(cc1OC)C(=O)N1CCC[C@H]1C=N3)N=C[C@@H]1CCCN1C2=O [DSB-120]
IC50 (CH1; Homo sapiens, CH1): 0.033 µM | ΔTm (Nucleic Acid [1]): 13.1 °C | IC50 (A2780 [3]; Homo sapiens, A2780): 0.0072 µM | ΔTm (Nucleic Acid [4]): 10.2 °C | IC50 ([5]; Homo sapiens, CH1cisR): 0.022 µM | IC50 (SK-OV-3; Homo sapiens, SK-OV-3): 0.74 µM | IC50 (A2780 [6]; Homo sapiens, A2780): 0.21 µM | ΔTm (Nucleic Acid [7]): 15.1 °C

COc1cc2c(cc1O)N=C[C@@H]1CCCN1C2=O
ΔTm (Nucleic Acid [1]): 0.5 °C | ΔTm (Nucleic Acid [2]): 0.7 °C | ΔTm (Nucleic Acid [4]): 0.3 °C | ΔTm (Nucleic Acid [7]): 0.7 °C

CISPLATIN
IC50 (CH1; ch1): 0.029 µM | IC50 (A2780 [3]; a2780): 0.16 µM | IC50 ([5]; ch1cisr): 0.17 µM | IC50 (SK-OV-3; sk-ov-3): 4.2 µM | IC50 (A2780 [6]; a2780): 6.1 µM

— ChEMBL document CHEMBL1132424, “Design, synthesis, and evaluation of a novel sequence-selective epoxide-containing DNA cross-linking agent based on the pyrrolo[2, 1-c][1,4]benzodiazepine system” (J Med Chem, 1999)
